ChEMBL document CHEMBL1250448, “Inhibitor hijacking of Akt activation” (Nat Chem Biol, 2009)

What was measured:
[1] = target: Protein kinase C epsilon type (Homo sapiens) (UniProt Q02156); assay: Inhibition of PKCE at 1 uM in presence of 10 uM ATP by Select Screen kinase assay relative to untreated control
[2] = target: Protein kinase C theta type (Homo sapiens) (UniProt Q04759); assay: Inhibition of PRKCQ at 1 uM in presence of 10 uM ATP by Select Screen kinase assay relative to untreated control
[3] = target: Serine/threonine-protein kinase D2 (Homo sapiens) (UniProt Q9BZL6); assay: Inhibition of PRKD2 at 1 uM in presence of 10 uM ATP by Select Screen kinase assay relative to untreated control
[4] = target: cGMP-dependent protein kinase 1 (Homo sapiens) (UniProt Q13976); assay: Inhibition of PRKG1 at 1 uM in presence of 10 uM ATP by Select Screen kinase assay relative to untreated control
[5] = test system: Proto-oncogene tyrosine-protein kinase receptor Ret (Homo sapiens), P07949 [Y791F]; assay: Inhibition of RET Y791F mutant at 1 uM in presence of 10 uM ATP by Select Screen kinase assay relative to untreated control
Summary of the method: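 Profiling panel of 220 purified kinases (SelectScreen), each compound tested at 1 μM. Read-out is percent inhibition of kinase activity.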

[6] = test system: Tyrosine-protein kinase ABL1 (Homo sapiens), P00519 [G250E]; assay: Inhibition of ABL1 G250E mutant at 1 uM in presence of 10 uM ATP by Select Screen kinase assay relative to untreated control
Summary of the method: (§1)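 Single-point screen at 1 μM against a panel of 220 purified kinases, run by Invitrogen staff as a SelectScreen profiling service. Read-out is percent inhibition of kinase activity.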

[7] = test system: Tyrosine-protein kinase ABL1 (Homo sapiens), P00519 [Y253F]; assay: Inhibition of ABL1 Y253F mutant at 1 uM in presence of 10 uM ATP by Select Screen kinase assay relative to untreated control; summary of the method: as §1
[8] = target: Beta-adrenergic receptor kinase 1 (Homo sapiens) (UniProt P25098); assay: Inhibition of ADRBK1 at 1 uM in presence of 10 uM ATP by Select Screen kinase assay relative to untreated control; summary of the method: as §1
[9] = target: RAC-beta serine/threonine-protein kinase (Homo sapiens) (UniProt P31751); assay: Inhibition of AKT2 at 1 uM in presence of 10 uM ATP by Select Screen kinase assay relative to untreated control; summary of the method: as §1
[10] = target: Ribosomal protein S6 kinase alpha-1 (Homo sapiens) (UniProt Q15418); assay: Inhibition of RPS6KA1 at 1 uM in presence of 100 uM ATP by Select Screen kinase assay relative to untreated control
[11] = target: Ribosomal protein S6 kinase alpha-6 (Homo sapiens) (UniProt Q9UK32); assay: Inhibition of RPS6KA6 at 1 uM in presence of 10 uM ATP by Select Screen kinase assay relative to untreated control
Summary of the method: (§2)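 Commercial SelectScreen profiling panel of 220 purified kinases. Each kinase was tested at a single inhibitor concentration of 1 μM, and activity was expressed as percent inhibition.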

[12] = target: SRSF protein kinase 3 (Homo sapiens) (UniProt Q9UPE1); assay: Inhibition of STK23 at 1 uM in presence of 10 uM ATP by Select Screen kinase assay relative to untreated control; summary of the method: as §2
[13] = target: Serine/threonine-protein kinase 4 (Homo sapiens) (UniProt Q13043); assay: Inhibition of STK4 at 1 uM in presence of 10 uM ATP by Select Screen kinase assay relative to untreated control; summary of the method: as §2
[14] = target: Cyclin-dependent kinase 2/cyclin A (Homo sapiens) (UniProt P24941+P20248+P78396); assay: Inhibition of CDK2/cyclin A at 1 uM in presence of 10 uM ATP by Select Screen kinase assay relative to untreated control; format: protein-complex assay; summary of the method: as §1
[15] = target: Casein kinase II subunit alpha (Homo sapiens) (UniProt P68400); assay: Inhibition of CSNK2A1 at 1 uM in presence of 10 uM ATP by Select Screen kinase assay relative to untreated control
Summary of the method: (§3)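 Part of a 220-kinase panel of purified kinases, each tested with compound at 1 μM. Percent inhibition was measured in the Invitrogen SelectScreen profiling assay.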

[16] = target: Dual specificity tyrosine-phosphorylation-regulated kinase 3 (Homo sapiens) (UniProt O43781); assay: Inhibition of DYRK3 at 1 uM in presence of 10 uM ATP by Select Screen kinase assay relative to untreated control; summary of the method: as §3
[17] = target: Ephrin type-A receptor 3 (Homo sapiens) (UniProt P29320); assay: Inhibition of EPHA3 at 1 uM in presence of 10 uM ATP by Select Screen kinase assay relative to untreated control; summary of the method: as §3
[18] = target: Glycogen synthase kinase-3 alpha (Homo sapiens) (UniProt P49840); assay: Inhibition of GSK3A at 1 uM in presence of 10 uM ATP by Select Screen kinase assay relative to untreated control; summary of the method: as §3
[19] = target: Glycogen synthase kinase-3 beta (Homo sapiens) (UniProt P49841); assay: Inhibition of GSK3B at 1 uM in presence of 10 uM ATP by Select Screen kinase assay relative to untreated control; summary of the method: as §3
[20] = target: Tyrosine-protein kinase JAK2 (Homo sapiens) (UniProt O60674); assay: Inhibition of JAK2 JH1 JH2 domain at 1 uM in presence of 100 uM ATP by Select Screen kinase assay relative to untreated control
Summary of the method: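 Single-concentration profiling at 1 μM against a panel of 220 purified kinases, run as an outsourced SelectScreen kinase profiling service. Activity is expressed as percent inhibition.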

[21] = target: Mitogen-activated protein kinase kinase kinase kinase 2 (Homo sapiens) (UniProt Q12851); assay: Inhibition of MAP4K2 at 1 uM in presence of 10 uM ATP by Select Screen kinase assay relative to untreated control
[22] = target: Mitogen-activated protein kinase 11 (Homo sapiens) (UniProt Q15759); assay: Inhibition of MAPK11 at 1 uM in presence of 100 uM ATP by Select Screen kinase assay relative to untreated control
[23] = target: MAP kinase-activated protein kinase 3 (Homo sapiens) (UniProt Q16644); assay: Inhibition of MAPKAPK3 at 1 uM in presence of 10 uM ATP by Select Screen kinase assay relative to untreated control
[24] = target: Serine/threonine-protein kinase PAK 6 (Homo sapiens) (UniProt Q9NQU5); assay: Inhibition of PAK6 at 1 uM in presence of 10 uM ATP by Select Screen kinase assay relative to untreated control
[25] = target: Platelet-derived growth factor receptor beta (Homo sapiens) (UniProt P09619); assay: Inhibition of PDGFRbeta at 1 uM in presence of 100 uM ATP by Select Screen kinase assay relative to untreated control
[26] = target: Aurora kinase B (Homo sapiens) (UniProt Q96GD4); assay: Inhibition of AURKB at 1 uM in presence of 10 uM ATP by Select Screen kinase assay relative to untreated control

Sequence of Serine/threonine-protein kinase D2 (Homo sapiens) (Q9BZL6 whole entry): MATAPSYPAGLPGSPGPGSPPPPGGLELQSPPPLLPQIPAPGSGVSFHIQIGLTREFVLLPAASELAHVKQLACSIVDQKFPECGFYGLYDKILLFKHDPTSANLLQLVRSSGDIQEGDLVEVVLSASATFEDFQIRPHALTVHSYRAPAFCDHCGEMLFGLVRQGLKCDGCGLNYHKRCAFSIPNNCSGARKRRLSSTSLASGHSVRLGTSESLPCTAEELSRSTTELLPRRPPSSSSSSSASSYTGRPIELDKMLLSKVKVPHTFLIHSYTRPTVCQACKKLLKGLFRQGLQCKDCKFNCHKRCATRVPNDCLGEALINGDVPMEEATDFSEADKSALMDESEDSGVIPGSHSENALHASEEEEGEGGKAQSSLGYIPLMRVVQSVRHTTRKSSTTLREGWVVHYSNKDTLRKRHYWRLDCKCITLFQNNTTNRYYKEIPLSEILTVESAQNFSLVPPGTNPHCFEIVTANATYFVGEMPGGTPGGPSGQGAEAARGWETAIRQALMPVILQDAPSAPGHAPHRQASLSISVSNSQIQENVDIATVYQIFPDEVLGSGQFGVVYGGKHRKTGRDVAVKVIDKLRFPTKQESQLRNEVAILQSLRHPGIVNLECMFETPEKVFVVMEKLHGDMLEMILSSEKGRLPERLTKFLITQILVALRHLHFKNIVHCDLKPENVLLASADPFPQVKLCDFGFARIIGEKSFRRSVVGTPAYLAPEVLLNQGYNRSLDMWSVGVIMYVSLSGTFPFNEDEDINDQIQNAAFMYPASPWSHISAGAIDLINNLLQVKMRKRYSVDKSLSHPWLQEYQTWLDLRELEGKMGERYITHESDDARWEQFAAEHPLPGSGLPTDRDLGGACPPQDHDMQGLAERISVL
Sequence of SRSF protein kinase 3 (Homo sapiens) (Q9UPE1 whole entry): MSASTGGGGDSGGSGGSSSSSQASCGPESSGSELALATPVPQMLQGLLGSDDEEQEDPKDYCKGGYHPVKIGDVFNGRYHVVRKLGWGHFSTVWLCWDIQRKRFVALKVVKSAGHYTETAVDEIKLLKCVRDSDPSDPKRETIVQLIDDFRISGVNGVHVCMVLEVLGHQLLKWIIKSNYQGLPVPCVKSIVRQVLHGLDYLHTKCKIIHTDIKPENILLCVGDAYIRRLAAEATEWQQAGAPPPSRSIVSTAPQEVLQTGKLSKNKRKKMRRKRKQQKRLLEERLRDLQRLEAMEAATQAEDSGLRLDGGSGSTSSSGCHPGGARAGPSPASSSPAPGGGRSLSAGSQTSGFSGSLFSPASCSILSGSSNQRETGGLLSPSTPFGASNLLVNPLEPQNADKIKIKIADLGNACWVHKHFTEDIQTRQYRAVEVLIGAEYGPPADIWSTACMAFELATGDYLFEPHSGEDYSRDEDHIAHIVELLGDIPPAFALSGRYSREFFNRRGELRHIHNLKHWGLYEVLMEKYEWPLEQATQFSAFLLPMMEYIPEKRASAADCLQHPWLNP
Sequence of Beta-adrenergic receptor kinase 1 (Homo sapiens) (P25098 whole entry): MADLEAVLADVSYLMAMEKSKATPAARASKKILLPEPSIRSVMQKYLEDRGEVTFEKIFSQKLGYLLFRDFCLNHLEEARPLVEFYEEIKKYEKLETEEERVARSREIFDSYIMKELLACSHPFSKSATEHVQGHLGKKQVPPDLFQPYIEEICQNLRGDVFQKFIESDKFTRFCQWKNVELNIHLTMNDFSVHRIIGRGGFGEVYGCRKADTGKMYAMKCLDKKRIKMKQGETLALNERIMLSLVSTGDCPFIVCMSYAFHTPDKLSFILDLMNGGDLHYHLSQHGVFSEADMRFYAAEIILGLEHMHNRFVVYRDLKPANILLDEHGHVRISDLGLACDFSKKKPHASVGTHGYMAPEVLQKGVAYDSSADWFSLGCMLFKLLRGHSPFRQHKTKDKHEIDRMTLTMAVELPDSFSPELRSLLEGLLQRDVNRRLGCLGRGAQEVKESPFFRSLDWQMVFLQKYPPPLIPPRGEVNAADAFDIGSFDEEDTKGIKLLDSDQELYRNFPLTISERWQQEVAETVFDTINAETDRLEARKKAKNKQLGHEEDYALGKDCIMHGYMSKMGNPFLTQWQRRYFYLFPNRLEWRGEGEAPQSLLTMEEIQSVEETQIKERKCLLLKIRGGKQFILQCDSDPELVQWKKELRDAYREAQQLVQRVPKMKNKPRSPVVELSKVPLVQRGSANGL
Sequence of MAP kinase-activated protein kinase 3 (Homo sapiens) (Q16644 whole entry, looked up): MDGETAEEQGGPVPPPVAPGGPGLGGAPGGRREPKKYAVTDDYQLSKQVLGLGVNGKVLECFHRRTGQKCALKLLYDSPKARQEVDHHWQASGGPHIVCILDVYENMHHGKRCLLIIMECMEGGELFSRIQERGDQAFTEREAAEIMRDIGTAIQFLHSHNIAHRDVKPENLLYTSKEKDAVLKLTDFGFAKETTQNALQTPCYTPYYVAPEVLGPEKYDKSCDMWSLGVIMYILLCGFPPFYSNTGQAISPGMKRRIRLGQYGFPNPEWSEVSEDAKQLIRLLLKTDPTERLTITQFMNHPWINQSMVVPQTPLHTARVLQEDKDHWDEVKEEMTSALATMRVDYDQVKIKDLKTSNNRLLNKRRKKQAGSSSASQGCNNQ
Sequence of Mitogen-activated protein kinase kinase kinase kinase 2 (Homo sapiens) (Q12851 whole entry): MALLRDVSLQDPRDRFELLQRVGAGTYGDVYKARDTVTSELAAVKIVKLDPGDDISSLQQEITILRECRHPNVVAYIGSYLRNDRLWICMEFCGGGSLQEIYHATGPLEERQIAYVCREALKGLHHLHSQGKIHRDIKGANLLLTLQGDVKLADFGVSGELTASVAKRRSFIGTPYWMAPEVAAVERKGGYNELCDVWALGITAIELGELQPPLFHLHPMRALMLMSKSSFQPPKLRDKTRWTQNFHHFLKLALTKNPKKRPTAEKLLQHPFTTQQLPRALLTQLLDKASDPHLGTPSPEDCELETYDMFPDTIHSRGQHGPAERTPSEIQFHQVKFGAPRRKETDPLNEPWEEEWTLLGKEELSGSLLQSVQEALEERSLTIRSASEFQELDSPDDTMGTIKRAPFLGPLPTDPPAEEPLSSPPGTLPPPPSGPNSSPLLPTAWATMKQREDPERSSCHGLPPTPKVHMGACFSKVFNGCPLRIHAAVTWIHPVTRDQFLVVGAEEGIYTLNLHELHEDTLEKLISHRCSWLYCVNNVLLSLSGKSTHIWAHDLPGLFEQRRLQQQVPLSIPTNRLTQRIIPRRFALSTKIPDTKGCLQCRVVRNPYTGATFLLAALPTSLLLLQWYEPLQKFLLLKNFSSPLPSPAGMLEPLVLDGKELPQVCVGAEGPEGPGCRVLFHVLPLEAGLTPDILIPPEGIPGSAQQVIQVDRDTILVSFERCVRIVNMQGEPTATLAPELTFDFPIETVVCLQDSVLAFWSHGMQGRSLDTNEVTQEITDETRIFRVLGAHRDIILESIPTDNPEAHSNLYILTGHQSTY
Sequence of Protein kinase C theta type (Homo sapiens) (Q04759 whole entry, looked up): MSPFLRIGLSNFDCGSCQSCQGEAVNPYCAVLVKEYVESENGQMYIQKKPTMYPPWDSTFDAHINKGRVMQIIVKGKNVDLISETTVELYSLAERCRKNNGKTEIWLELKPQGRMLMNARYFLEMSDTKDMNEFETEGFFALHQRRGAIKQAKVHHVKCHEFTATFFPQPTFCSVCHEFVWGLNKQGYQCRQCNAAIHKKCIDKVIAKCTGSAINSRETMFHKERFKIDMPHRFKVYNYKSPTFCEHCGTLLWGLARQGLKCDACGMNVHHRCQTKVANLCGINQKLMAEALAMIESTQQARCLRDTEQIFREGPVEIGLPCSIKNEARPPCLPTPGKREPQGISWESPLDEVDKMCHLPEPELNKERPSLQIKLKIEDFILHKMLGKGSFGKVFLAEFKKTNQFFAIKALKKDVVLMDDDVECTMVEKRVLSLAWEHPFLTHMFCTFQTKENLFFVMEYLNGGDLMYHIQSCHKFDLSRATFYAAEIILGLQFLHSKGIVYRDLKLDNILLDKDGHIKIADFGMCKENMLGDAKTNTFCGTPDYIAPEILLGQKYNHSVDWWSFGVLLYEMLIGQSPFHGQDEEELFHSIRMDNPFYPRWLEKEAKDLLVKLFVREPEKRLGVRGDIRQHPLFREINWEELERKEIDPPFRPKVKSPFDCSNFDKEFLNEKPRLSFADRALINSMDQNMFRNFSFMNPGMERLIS
Sequence of Protein kinase C epsilon type (Homo sapiens) (Q02156 whole entry): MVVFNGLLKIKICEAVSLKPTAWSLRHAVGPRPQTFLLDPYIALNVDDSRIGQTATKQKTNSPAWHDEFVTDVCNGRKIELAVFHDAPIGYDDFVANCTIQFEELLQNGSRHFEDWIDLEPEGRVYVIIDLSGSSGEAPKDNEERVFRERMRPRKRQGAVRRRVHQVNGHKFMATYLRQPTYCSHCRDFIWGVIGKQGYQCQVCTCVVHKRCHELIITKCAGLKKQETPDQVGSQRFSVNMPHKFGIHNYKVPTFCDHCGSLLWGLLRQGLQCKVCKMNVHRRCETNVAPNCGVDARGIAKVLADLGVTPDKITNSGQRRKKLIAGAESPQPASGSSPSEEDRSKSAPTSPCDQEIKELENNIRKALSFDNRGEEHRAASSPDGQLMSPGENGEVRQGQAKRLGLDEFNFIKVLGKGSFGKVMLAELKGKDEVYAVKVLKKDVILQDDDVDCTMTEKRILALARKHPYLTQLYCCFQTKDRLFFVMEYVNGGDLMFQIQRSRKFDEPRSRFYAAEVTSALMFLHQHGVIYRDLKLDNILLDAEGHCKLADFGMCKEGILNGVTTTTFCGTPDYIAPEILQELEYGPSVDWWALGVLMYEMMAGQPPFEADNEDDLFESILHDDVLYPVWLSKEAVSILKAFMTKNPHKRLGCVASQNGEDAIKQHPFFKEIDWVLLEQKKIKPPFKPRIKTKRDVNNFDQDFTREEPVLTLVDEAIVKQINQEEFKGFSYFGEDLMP

inhibition [1] [%]	inhibition [2] [%]	inhibition [3] [%]	inhibition [4] [%]	inhibition [5] [%]	inhibition [6] [%]	inhibition [7] [%]	inhibition [8] [%]	inhibition [9] [%]	inhibition [10] [%]	inhibition [11] [%]	inhibition [12] [%]	inhibition [13] [%]	inhibition [14] [%]	inhibition [15] [%]	inhibition [16] [%]	inhibition [17] [%]	inhibition [18] [%]	inhibition [19] [%]	inhibition [20] [%]	SMILES	also measured
47	38	76	22	91	18	36	15	9	42	58	6	36	84	16	50	13	69	69	97	O=C(NCCCNc1nc(Nc2cccc(NC(=O)N3CCCC3)c2)ncc1I)c1cccs1	inhibition [21]: 97%; inhibition [22]: 6%; inhibition [23]: 10%; inhibition [24]: 11%; inhibition [25]: 84%; inhibition [26]: 103%
13	15	4	52	48	7	12	8	12	63	28	3	19	2	18	69	14	80	67	0	COc1ccccc1N1CCN(c2ncnc3[nH]nc(Br)c23)CC1	inhibition [21]: 18%; inhibition [22]: 4%; inhibition [23]: 11%; inhibition [24]: 5%; inhibition [25]: 2%; inhibition [26]: 20%
